Experimental data: ChEMBL document CHEMBL1138395, “Adamantane sulfone and sulfonamide 11-beta-HSD1 Inhibitors” (Bioorg Med Chem Lett, 2007)

Experiments:
[1] = target: 11-beta-hydroxysteroid dehydrogenase 1 (Mus musculus, UniProt P50172); assay: Inhibition of mouse HSD1 assessed as interconversion of cortisone to cortisol
In short: (§1)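 Enzyme inhibition measured as blocking the interconversion between cortisone and cortisol by mouse HSD1 (reported as Ki) or mouse HSD2 (reported as IC50); values are means of at least two experiments.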

[2] = Metabolic stability in mouse liver microsomes assessed as compound remaining after 30 mins; type: ADME, Microsome; conditions: read-out: Stability
In short: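 Test compound incubated with mouse liver microsomes for 30 min; percent of parent compound remaining afterward reported.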

[3] = target: T1, 11-beta-hydroxysteroid dehydrogenase type 2 (Homo sapiens, UniProt P80365); assay: Inhibition of human HSD2 assessed as interconversion of cortisone to cortisol
T1 sequence (P80365 whole entry): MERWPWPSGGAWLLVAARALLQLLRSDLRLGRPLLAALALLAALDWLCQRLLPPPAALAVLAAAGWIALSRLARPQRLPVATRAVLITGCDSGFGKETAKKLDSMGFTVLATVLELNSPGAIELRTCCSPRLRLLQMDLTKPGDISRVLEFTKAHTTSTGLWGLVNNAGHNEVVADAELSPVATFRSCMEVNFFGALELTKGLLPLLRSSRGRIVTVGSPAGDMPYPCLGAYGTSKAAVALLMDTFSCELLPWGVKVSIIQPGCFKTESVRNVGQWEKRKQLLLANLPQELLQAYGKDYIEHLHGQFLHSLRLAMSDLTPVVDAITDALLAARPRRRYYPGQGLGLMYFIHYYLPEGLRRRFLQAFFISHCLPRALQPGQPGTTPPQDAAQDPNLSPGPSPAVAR

[4] = target: T2, 11-beta-hydroxysteroid dehydrogenase 1 (Homo sapiens, UniProt P28845); assay: Inhibition of human HSD1 assessed as interconversion of cortisone to cortisol
[5] = target: T3, 11-beta-hydroxysteroid dehydrogenase type 2 (Mus musculus, UniProt P51661); assay: Inhibition of mouse HSD2 assessed as interconversion of cortisone to cortisol; in short: as §1
T3 sequence (P51661 whole entry): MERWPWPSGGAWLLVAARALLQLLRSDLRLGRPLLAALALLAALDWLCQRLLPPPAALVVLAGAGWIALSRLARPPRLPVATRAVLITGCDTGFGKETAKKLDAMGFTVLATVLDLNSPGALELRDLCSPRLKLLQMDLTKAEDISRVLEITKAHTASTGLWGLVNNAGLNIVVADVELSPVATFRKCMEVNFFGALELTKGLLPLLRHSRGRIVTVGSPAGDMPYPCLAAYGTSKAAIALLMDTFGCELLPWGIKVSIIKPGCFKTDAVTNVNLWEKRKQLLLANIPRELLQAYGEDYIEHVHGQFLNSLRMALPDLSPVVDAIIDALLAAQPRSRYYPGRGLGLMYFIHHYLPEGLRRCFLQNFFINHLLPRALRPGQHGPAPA

[6] = target: T2, 11-beta-hydroxysteroid dehydrogenase 1; assay: Inhibition of human HSD1 expressed in HEK cells; type: cell-based, HEK293
Mus musculus [7] = assay: Ex vivo inhibition of brain 11-beta-HSD1 in DIO mouse at 30 mg/kg, po after 7 hrs; type: functional
In short: (§2)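 DIO mice dosed orally at 30 mpk; animals killed 1, 7 and 16 h after the dose and liver, fat and brain taken. Ex vivo 11-β-HSD1 activity (cortisol levels) in tissue was measured and percent inhibition expressed relative to vehicle-dosed animals; means from two animals per point.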

Mus musculus [8] = assay: Ex vivo inhibition of brain 11-beta-HSD1 in DIO mouse at 30 mg/kg, po after 1 hr; type: functional; in short: as §2
Mus musculus [9] = assay: Ex vivo inhibition of liver 11-beta-HSD1 in DIO mouse at 30 mg/kg, po after 1 hr; type: functional; in short: as §2
[10] = AUC in mouse at 10 mg/kg, po; type: ADME, organism-based; parameters: dose 10 mg/kg, route oral; conditions: plasma
Mus musculus [11] = assay: Ex vivo inhibition of liver 11-beta-HSD1 in DIO mouse at 30 mg/kg, po after 16 hrs; type: functional; in short: as §2
Mus musculus [12] = assay: Ex vivo inhibition of fat 11-beta-HSD1 in DIO mouse at 30 mg/kg, po after 7 hrs; type: functional; in short: as §2
[13] = Volume of distribution at steady state in mouse at 10 mg/kg; type: ADME, organism-based; parameters: dose 10 mg/kg; conditions: in vivo, read-out: Vdss
Mus musculus [14] = assay: Ex vivo inhibition of liver 11-beta-HSD1 in DIO mouse at 30 mg/kg, po after 7 hrs; type: functional; in short: as §2
[15] = Plasma clearance in mouse at 10 mg/kg, iv; type: ADME, organism-based; parameters: dose 10 mg/kg, route intravenous
[16] = Half life in mouse at 10 mg/kg, iv; type: ADME, organism-based; parameters: dose 10 mg/kg, route intravenous; conditions: in vivo
Mus musculus [17] = assay: Ex vivo inhibition of fat 11-beta-HSD1 in DIO mouse at 30 mg/kg, po after 16 hrs; type: functional; in short: as §2
Mus musculus [18] = assay: Ex vivo inhibition of brain 11-beta-HSD1 in DIO mouse at 30 mg/kg, po after 16 hrs; type: functional; in short: as §2
Mus musculus [19] = assay: Ex vivo inhibition of fat 11-beta-HSD1 in DIO mouse at 30 mg/kg, po after 1 hr; type: functional; in short: as §2
[20] = Volume of distribution at terminal phase in mouse at 10 mg/kg; type: ADME, organism-based; parameters: dose 10 mg/kg; conditions: in vivo, read-out: Vbeta
[21] = Oral bioavailability in mouse at 10 mg/kg; type: ADME, organism-based; conditions: in vivo
[22] = Plasma clearance in mouse at 5 mg/kg, iv and 10 mg/kg, po; type: ADME, organism-based
[23] = AUC in mouse at 5 mg/kg, iv and 10 mg/kg, po; type: ADME, organism-based; conditions: plasma
[24] = Volume of distribution at terminal phase in mouse at 5 mg/kg, iv and 10 mg/kg, po; type: ADME, organism-based; conditions: in vivo, read-out: Vbeta
[25] = Oral bioavailability in mouse at 5 mg/kg, iv and 10 mg/kg, po; type: ADME, organism-based; conditions: in vivo
[26] = Volume of distribution at steady state in mouse at 5 mg/kg, iv and 10 mg/kg, po; type: ADME, organism-based; conditions: in vivo, read-out: Vdss
[27] = Half life in mouse at 5 mg/kg, iv and 10 mg/kg, po; type: ADME, organism-based; conditions: in vivo

Chain of 11-beta-hydroxysteroid dehydrogenase 1 (Mus musculus, UniProt P50172) (P50172 whole entry): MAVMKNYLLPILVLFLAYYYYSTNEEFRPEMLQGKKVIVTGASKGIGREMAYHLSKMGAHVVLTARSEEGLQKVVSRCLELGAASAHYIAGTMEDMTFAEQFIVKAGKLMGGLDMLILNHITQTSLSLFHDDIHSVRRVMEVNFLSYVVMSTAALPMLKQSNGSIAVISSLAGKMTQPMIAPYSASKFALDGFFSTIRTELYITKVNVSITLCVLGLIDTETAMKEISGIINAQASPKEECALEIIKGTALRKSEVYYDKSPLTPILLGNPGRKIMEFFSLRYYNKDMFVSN
T2 sequence (P28845 whole entry): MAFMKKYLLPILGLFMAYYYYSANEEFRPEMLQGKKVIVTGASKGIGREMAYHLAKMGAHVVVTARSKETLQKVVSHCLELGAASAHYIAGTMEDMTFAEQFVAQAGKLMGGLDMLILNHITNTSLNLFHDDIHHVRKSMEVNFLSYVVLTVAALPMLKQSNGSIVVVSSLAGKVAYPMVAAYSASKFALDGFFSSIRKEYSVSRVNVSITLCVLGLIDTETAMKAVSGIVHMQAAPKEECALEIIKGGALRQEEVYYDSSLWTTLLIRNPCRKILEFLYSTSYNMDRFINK

SMILES	Ki [1] [nM]	remaining at 0.5 h [2] [%]	IC50 [3] [nM]	Ki [4] [nM]	IC50 [5] [nM]	IC50 [6] [nM]	further results
CC(C)(Oc1ccccc1)C(=O)N[C@H]1C2CC3CC1C[C@](S(N)(=O)=O)(C3)C2	13	62	–	–	> 100000	–	–
CC(=O)NS(=O)(=O)[C@]12CC3CC(C1)[C@@H](NC(=O)C(C)(C)Oc1ccc(Cl)cc1)C(C3)C2	110	–	–	170	–	–	–
CC(C)(Oc1ccccc1OC(F)(F)F)C(=O)N[C@H]1C2CC3CC1C[C@](S(N)(=O)=O)(C3)C2	3	38	–	–	> 100000	–	–
CC(C)(C(=O)N[C@H]1C2CC3CC1C[C@](S(N)(=O)=O)(C3)C2)c1ccccc1	210	–	> 100000	8	> 100000	420	–
CC(C)(Oc1ccc(F)cc1Cl)C(=O)N[C@H]1C2CC3CC1C[C@](S(N)(=O)=O)(C3)C2	3	61	> 100000	6	> 100000	125	inhibition in vivo at 30 mg/kg (Mus musculus [7]): 48%; inhibition in vivo at 30 mg/kg (Mus musculus [8]): 29%; inhibition in vivo at 30 mg/kg (Mus musculus [9]): 70%; AUC [10]: 7000 ng·h/mL; inhibition in vivo at 30 mg/kg (Mus musculus [11]): 82%; inhibition in vivo at 30 mg/kg (Mus musculus [12]): 88%; Vd [13]: 2.6 L/kg; inhibition in vivo at 30 mg/kg (Mus musculus [14]): 78%; clearance [15]: 15 mL/min/kg; half-life [16]: 2.8 h; inhibition in vivo at 30 mg/kg (Mus musculus [17]): 93%; inhibition in vivo at 30 mg/kg (Mus musculus [18]): 73%; inhibition in vivo at 30 mg/kg (Mus musculus [19]): 62%; Vd [20]: 3.5 L/kg; bioavailability [21]: 61%
CC(C)(Oc1c(Cl)cc(F)cc1Cl)C(=O)N[C@H]1C2CC3CC1C[C@](S(N)(=O)=O)(C3)C2	2	55	9000	3	> 100000	190	–
CNS(=O)(=O)[C@]12CC3CC(C1)[C@@H](NC(=O)C(C)(C)Oc1ccc(Cl)cc1)C(C3)C2	–	< 1	–	–	> 100000	–	–
CC(C)(Oc1ccc(Cl)cc1)C(=O)N[C@H]1C2CC3CC1C[C@](S(N)(=O)=O)(C3)C2	–	96	–	–	> 100000	–	clearance [22]: 13.3 mL/min/kg; AUC [23]: 18300 ng·h/mL; Vd [24]: 2.1 L/kg; bioavailability [25]: 150%; Vd [26]: 2.1 L/kg; half-life [27]: 1.8 h
CC(C)(Oc1ccccc1C(F)(F)F)C(=O)N[C@H]1C2CC3CC1C[C@](S(C)(=O)=O)(C3)C2	3	–	> 100000	7	> 100000	120	–
CC(C)(Oc1ccccc1Cl)C(=O)N[C@H]1C2CC3CC1C[C@](S(C)(=O)=O)(C3)C2	2	–	5400	5	> 100000	120	–
CC(C)(Oc1cccc(Cl)c1)C(=O)N[C@H]1C2CC3CC1C[C@](S(N)(=O)=O)(C3)C2	6	–	6300	4	> 100000	320	–

Further lines, with some results ahead:

Ki [1] [nM]	remaining at 0.5 h [2] [%]	IC50 [3] [nM]	Ki [4] [nM]	IC50 [5] [nM]	IC50 [6] [nM]	SMILES	further results
2	36	5500	4	> 100000	83	CC(C)(Oc1ccccc1Cl)C(=O)N[C@H]1C2CC3CC1C[C@](S(N)(=O)=O)(C3)C2	–
38	< 1	15000	110	87000	500	CC(C)(Oc1ccc(F)cc1Cl)C(=O)N[C@H]1C2CC3CC1C[C@](S(=O)(=O)CCCN1CCOCC1)(C3)C2	–
7	–	> 100000	20	> 100000	690	COc1cc(F)ccc1OC(C)(C)C(=O)N[C@H]1C2CC3CC1C[C@](S(C)(=O)=O)(C3)C2	–
7	–	–	–	> 100000	–	CCS(=O)(=O)[C@]12CC3CC(C1)[C@@H](NC(=O)C(C)(C)Oc1ccc(F)cc1Cl)C(C3)C2	–
4	59	3300	8	> 100000	300	CC(C)(Oc1ccc(F)cc1Cl)C(=O)N[C@H]1C2CC3CC1C[C@](S(=O)(=O)CC(N)=O)(C3)C2	–
10	7	–	–	> 100000	–	CC(C)(Oc1cccc(Cl)c1)C(=O)N[C@H]1C2CC3CC1C[C@](S(C)(=O)=O)(C3)C2	–
8	70	–	–	> 100000	–	CC(C)(Oc1ccc(Cl)cc1)C(=O)N[C@H]1C2CC3CC1C[C@](S(C)(=O)=O)(C3)C2	–
8	63	–	–	> 100000	–	CC(C)(Oc1ccc(Cl)cc1F)C(=O)N[C@H]1C2CC3CC1C[C@](S(C)(=O)=O)(C3)C2	–
21	< 1	–	–	100000	–	CN(C)S(=O)(=O)[C@]12CC3CC(C1)[C@@H](NC(=O)C(C)(C)Oc1ccc(Cl)cc1)C(C3)C2	–
